Series [1] deals with T1, Ileal sodium/bile acid cotransporter (Homo sapiens, UniProt Q12908).
T1 sequence (Q12908 whole entry): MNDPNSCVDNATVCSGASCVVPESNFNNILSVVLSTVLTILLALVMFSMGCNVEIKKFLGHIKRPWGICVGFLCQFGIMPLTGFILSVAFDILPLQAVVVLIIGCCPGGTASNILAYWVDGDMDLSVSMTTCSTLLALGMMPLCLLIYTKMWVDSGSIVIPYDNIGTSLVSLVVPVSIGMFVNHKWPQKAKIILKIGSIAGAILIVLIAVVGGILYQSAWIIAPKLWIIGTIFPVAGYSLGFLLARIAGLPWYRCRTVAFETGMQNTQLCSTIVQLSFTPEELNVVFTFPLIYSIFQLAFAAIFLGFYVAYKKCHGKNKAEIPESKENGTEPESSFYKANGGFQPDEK
Put plainly: In vitro inhibition of ASBT mediated uptake of [14C]taurocholate (5 uM) in Baby hamster cells expressing human IBAT. Type of series: cell-based. The method in brief:
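BHK cells stably transfected with human IBAT cDNA (H14) were seeded 24–72 h before assay at cell densities adjusted to that interval. Cells were washed, then incubated for 2 h at 37 °C in DMEM (4.5 g/L glucose, 0.2% fatty-acid-free BSA) with test compound and [14C]taurocholate. Wells were washed with cold PBS containing BSA and then with PBS alone. Cell-associated radioactivity was measured by scintillation counting, and IC50 values were derived.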

Series [2] concerns the target T1, Ileal sodium/bile acid cotransporter. The series is described as follows: Effect on fecal bile acid in cholesterol-fed hamster; control is at 8.0. Type of series: functional, Feces.
Series [3] has the same target. The series is described as follows: Effect on 24 hr fecal weight in cholesterol-fed hamster; control is at 2.1. The class given is functional, Feces.
For series [4] the target is unchanged. Put plainly: Effect on serum total cholesterol in cholesterol-fed hamster; control is at 135. Type of series: functional.
Series [5] has the same target. The series is described as follows: Effect on 24 hr fecal weight in cholesterol-fed hamster; control is at 2.3. Type of series: functional, Feces.
Series [6] shares this target. The series is described as follows: Effect on serum total cholesterol in cholesterol-fed hamster; control is at 143. The class given is functional.
Series [7] has the same target. The series is described as follows: Effect on fecal bile acids in cholesterol-fed hamster; control is at 6.2. The class given is functional, Feces.
Series [8] has the same target. Put plainly: Effect on fecal bile acid in cholesterol-fed hamster; control is at 6.1. Type of series: functional, Feces.
Series [9] has the same target. The series is described as follows: Effect on serum total cholesterol in cholesterol-fed hamster; control is at 129. The class given is functional.
For series [10] the target is unchanged. Put plainly: Effect on 24 hr fecal weight in cholesterol-fed hamster; control is at 1.7. Type of series: functional, Feces.
For series [11] the target is unchanged. Put plainly: Effect on fecal bile acid in cholesterol-fed hamster; control is at 8.7. Type of series: functional, Feces.
Series [12] shares this target. Put plainly: Effect on serum total cholesterol in cholesterol-fed hamster; control is at 195. The class given is functional.
The target is the same in series [13]. Put plainly: Effect on 24 hr fecal weight in cholesterol-fed hamster; control is at 3.5. Type of series: functional, Feces.

In general, IC50 refers to the concentration at which inhibition is half-maximal. For orientation: Inhibition means the share of the control response that was lost under treatment. A lower Inhibition goes with little suppression.

In turn, `CCCCC1(CCCC)CS(=O)(=O)c2ccc(N(C)C)cc2[C@@H](c2ccc(OC)cc2)[C@H]1O` showed a concentration for half-maximal inhibition (IC50) in series [1] of 7 nM.

Turning to `CCCCC1(CCCC)CS(=O)(=O)c2c(cccc2N(C)C)[C@@H](c2ccc(F)cc2)[C@H]1O`, in series [1], the IC50 worked out at 180 nM.

As to `CCCCC1(CCCC)CS(=O)(=O)c2ccc([N+](C)(C)C)cc2[C@@H](c2ccccc2)[C@H]1O`, the concentration for half-maximal inhibition (IC50) in series [1] was 210 nM. Turning to `CCCCC1(CCCC)CS(=O)(=O)c2ccc(OC)cc2[C@@H](c2ccc(F)cc2)[C@H]1O`, half-maximal inhibition in series [1] (IC50) was put at 50 nM. On the same count and under the same terms, next, `CCCCC1(CCCC)CS(=O)(=O)c2ccc(N(C)C)cc2[C@@H](c2ccc(F)cc2)[C@H]1O`: 10 nM; `C=CCCCCCCCCOc1ccc2c(c1)S(=O)(=O)C[C@@](CC)(CCCC)[C@H](O)[C@@H]2c1ccccc1`: 16000 nM.

`CCCC[C@]1(CC)CS(=O)(=O)c2ccc(NO)cc2[C@@H](c2ccccc2)[C@H]1O` displayed a 50% inhibitory concentration (IC50) in series [1] of 260 nM. In [1], `CCCC[C@]1(CC)CS(=O)(=O)c2ccc(SC)cc2[C@@H](c2ccc(F)cc2)[C@H]1O` registered an IC50 of 19 nM.

Molecule `CC1(C)CS(=O)(=O)c2ccc(N)cc2[C@@H](c2ccccc2)[C@H]1O` registered an IC50 in [1] above 50000 nM. On the same count and under the same terms, next, `CCCC[C@]1(CC)CS(=O)(=O)c2ccc(-c3ccccc3)cc2[C@@H](c2cccc(OC)c2)[C@H]1O`: 180 nM; `CCCCC1(CCCC)CS(=O)(=O)c2ccc(Br)cc2[C@@H](c2ccccc2Br)[C@H]1O`: 550 nM. The same measure, in the same setting: next, `CCCCC1(CCCC)CS(=O)(=O)c2ccc(N(C)C)cc2[C@@H](c2ccccc2)[C@H]1O`: 13 nM; `CCCC[C@]1(CC)CS(=O)(=O)c2ccc(Br)cc2[C@@H](c2cccc(OC)c2)[C@H]1O`: 70 nM; `CCCCCC1(CCCCC)CS(=O)(=O)c2ccc(C)cc2[C@@H](c2ccc(F)cc2)[C@H]1O`: 318 nM. With `CCCCC1(CCCC)CS(=O)(=O)c2c(F)cccc2[C@@H](c2ccc(F)cc2)[C@H]1O`, the 50% inhibitory concentration (IC50) in series [1] is 180 nM.

With `CCCC[C@]1(CC)CS(=O)(=O)c2ccc(N(C)C)cc2[C@@H](c2ccccc2)[C@H]1O`, the FBA in [2] is on record as 13.7 ((mmol/day)/100g). This molecule also came in with a Fecal weight in series [3] of 2.1 g. In [4], this molecule came in with a Total cholesterol of 97 mg/dL. In addition, in series [1], the IC50 is 5 nM. In series [1], `CCCC[C@]1(CC)CS(=O)(=O)c2ccc(NS(C)(=O)=O)cc2[C@@H](c2ccccc2)[C@H]1O` had an IC50 of 600 nM. For the molecule `CCCC[C@]1(CC)CS(=O)(=O)c2ccc(NC(C)=O)cc2[C@@H](c2ccccc2)[C@H]1O`, the concentration for half-maximal inhibition (IC50) in series [1] was 90 nM. On the same count and under the same terms, next, `CCCCC1(CCCC)CS(=O)(=O)c2cc(OC)ccc2[C@@H](c2ccccc2)[C@H]1O`: 190 nM. Same read-out and setting: the same measure for `CCCC[C@]1(CC)CS(=O)(=O)c2ccc(N(O)C(=O)OC(C)(C)C)cc2[C@@H](c2ccccc2)[C@H]1O`: 2670 nM.

Regarding `CCCC[C@]1(CC)CS(=O)(=O)c2ccc(N3CCCC3)cc2[C@@H](c2ccc(F)cc2)[C@H]1O`, in [1], half-maximal inhibition (IC50) was put at 59 nM. `CCCC[C@]1(CC)CS(=O)(=O)c2cc(OC)ccc2[C@@H](c2ccccc2)[C@H]1O`: the Fecal weight in series [5] was determined as 2.4 g. For the same molecule, in [6], the Total cholesterol worked out at 126 mg/dL. The FBA in series [7] is 11.9 ((mmol/day)/100g). In addition, the IC50 in series [1] is 120 nM. The molecule `CCCC[C@]1(CC)CS(=O)(=O)c2ccc(C)cc2[C@@H](c2ccc(F)cc2)[C@H]1O` had an IC50 in series [1] of 21 nM. For `CCCC[C@]1(CC)CS(=O)(=O)c2ccc(NC(=O)OCc3ccccc3)cc2[C@@H](c2ccccc2)[C@H]1O`, 400 nM corresponded to half-maximal inhibition in [1] (IC50).

As for `CCCC[C@]1(CC)CS(=O)(=O)c2ccc(N)cc2[C@@H](c2ccccc2)[C@H]1O`, the FBA in series [8] is reported as 8.8 ((mmol/day)/100g). In series [9], this molecule gave a Total cholesterol of 126 mg/dL. In addition, in series [10], the Fecal weight amounted to 1.6 g. Besides, in series [1], inhibition was half-maximal at 68 nM (IC50). Molecule `CCCCC1(CCCC)CS(=O)(=O)c2ccc(C)cc2[C@@H](c2ccc(F)cc2)[C@H]1O` had a concentration for half-maximal inhibition (IC50) in series [1] of 46 nM.

Molecule `CCCCC1(CCCC)CS(=O)(=O)c2c(OC)cc(N(C)C)cc2[C@@H](c2ccc(OC)cc2)[C@H]1O` had an IC50 in series [1] of 2 nM. The same measure, in the same setting: the same measure for `CCCCCCNc1ccc2c(c1)[C@@H](c1ccccc1)[C@@H](O)[C@](CC)(CCCC)CS2(=O)=O`: 1670 nM; for `CCCC[C@]1(CC)CS(=O)(=O)c2ccc(OC)cc2[C@@H](c2ccccc2)[C@H]1O`: 55 nM; for `CCCCCC(=O)Nc1ccc2c(c1)[C@@H](c1ccccc1)[C@@H](O)[C@](CC)(CCCC)CS2(=O)=O`: 300 nM. The same measure, in the same setting: next, `CCCCC1(CCCC)CS(=O)(=O)c2cc(N(C)C)ccc2[C@@H](c2ccccc2)[C@H]1O`: 120 nM.

Take `CCCCC1(CCCC)CS(=O)(=O)c2ccc(N(C)C)cc2[C@@H](c2ccc(OCCOCCOCC[N+](CC)(CC)CC)cc2)[C@H]1O.[Br-]`: the FBA in series [11] is on record as 16.2 ((mmol/day)/100g). Further, in [1], it took 3 nM to reach half-maximal inhibition (IC50). Further, the Total cholesterol in series [12] was 141 mg/dL. The Fecal weight in series [13] was determined as 3.9 g.

In [1], `CCCC[C@]1(CC)CS(=O)(=O)c2ccccc2[C@H](c2ccccc2)[C@H]1O` (racemic) had an Inhibition of 37%. Molecule `CCCC[C@]1(CC)CS(=O)(=O)c2ccccc2[C@@H](c2ccccc2)[C@@H]1O` (racemic) registered an IC50 in series [1] of 4800 nM. The same measure, in the same setting: next, `CCCC[C@]1(CC)CS(=O)(=O)c2ccccc2[C@@H](c2ccccc2)[C@H]1O` (racemic): 280 nM.

The values are drawn from ChEMBL document CHEMBL1141078, “Discovery of potent, nonsystemic apical sodium-codependent bile acid transporter inhibitors (Part 1)” (J Med Chem, 2005).
